# CHRM5 agonist: CHRM5 agonism in calcium assay | P08912 | CHO-K1 hM5 cells, Fluo-8 calcium fluorescence; 0% DMSO wells, 100% maximal acetylcholine response | activation, % at 3 µM | 360,000 tested, 0.19% active | AID 624037;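 active means activation above the run's mean over test compounds plus 3 SD, cut at about 23% in these data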;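 further: signal is peak over basal fluorescence ratio across the kinetic read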
# Target sequence (P08912 whole entry, looked up): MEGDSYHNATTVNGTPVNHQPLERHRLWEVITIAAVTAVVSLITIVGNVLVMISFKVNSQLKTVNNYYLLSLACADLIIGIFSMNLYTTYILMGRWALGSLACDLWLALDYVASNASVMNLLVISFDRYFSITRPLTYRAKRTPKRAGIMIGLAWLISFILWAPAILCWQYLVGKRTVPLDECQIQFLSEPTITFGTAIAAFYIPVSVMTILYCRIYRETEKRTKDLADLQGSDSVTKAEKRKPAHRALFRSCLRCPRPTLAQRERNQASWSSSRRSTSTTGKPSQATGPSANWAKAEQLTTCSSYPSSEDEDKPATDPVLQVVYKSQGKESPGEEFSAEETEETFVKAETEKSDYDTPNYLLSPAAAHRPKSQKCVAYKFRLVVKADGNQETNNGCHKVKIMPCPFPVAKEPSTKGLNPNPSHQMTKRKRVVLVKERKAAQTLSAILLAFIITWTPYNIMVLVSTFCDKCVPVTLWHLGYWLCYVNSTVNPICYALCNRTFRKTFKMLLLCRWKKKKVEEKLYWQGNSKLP
# M4 antag: blocks acetylcholine activation of human M4 receptor | P08173 | CHO-hM4 cells, ACh EC80, Fluo-8 calcium fluorescence | inhibition, % at 3 µM | 360,000 tested, 0.73% active | AID 624125;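 active means inhibition above its plate's cutoff, the mean inhibition of sample wells plus 3 SD, cut at about 27% in these data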;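 further: 0% = acetylcholine EC80 with DMSO and 100% = DMSO without agonist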
# M4 PAM: CHRM4 positive allosteric modulation; 360,000 tested, 0.4% active; P08173; CHO-K1 hM4/Gqi5, Fluo-8 calcium fluorescence, ACh EC20; 0% = ACh EC20, 100% = maximal ACh; activation, % at 3 µM;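 active means activation above its plate's cutoff, the mean activation of sample wells plus 3 SD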
# CHRM5 PAM: positive allosteric modulators of human muscarinic M5 receptor. 360,000 tested, 0.3% active. AID 624038. activation, % at 3 µM. P08912. CHO-K1 hM5, Fluo-8 calcium, ACh EC20 PAM; 0% = ACh EC20, 100% = ACh EC100;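 active means activation above the run cutoff, the mean activation of all test compounds plus 3 SD, cut at about 18% in these data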
#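 system = human M5 receptor in CHO-K1 cells | compound = one concentration, 3 µM final (nominal) | schedule = Post-acetylcholine fluorescence recording 140 s | signal = Fluo-8 calcium dye fluorescence, kinetic read | benchmarks = low control EC20 acetylcholine (0%), high control EC100 acetylcholine (100%) | repeats = singlicate, one well per test compound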
# CHRM4 agonist: agonists of human muscarinic M4 receptor (CHRM4) | P08173 | CHO-K1 hM4/Gqi5, Fluo-8 calcium fluorescence; vehicle 0%, full acetylcholine response 100% | activation, % at 3 µM | 360,000 tested, 0.14% active;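 active means activation above the run mean over all test wells plus 3 SD, cut at about 32% in these data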;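 further: peak over basal fluorescence ratio per well then scaled between controls; 0% = DMSO wells and 100% = acetylcholine at EC100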
# CHRM5 antagonist: CHRM5 antagonism in calcium assay; P08912; CHO-hM5 cells, Fluo-8 calcium fluorescence, ACh EC80; inhibition, % at 3 µM; 360,000 tested, 0.59% active; AID 624040;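 active means inhibition above a per-plate cutoff, the mean of that plate's test compounds plus 3 SD, cut at about 27% in these data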;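 further: 0% = acetylcholine EC80 with DMSO and 100% = DMSO without agonist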
# * = called active by the depositor. Rows were chosen to be rich in hits. Some 1.8% of all compounds tested hit in one or more screens of this group.
SMILES,CHRM5 agonist,M4 antag,M4 PAM,CHRM5 PAM,CHRM4 agonist,CHRM5 antagonist
CC(C)Cc1ccc(C(C)C(=O)Nc2cccnc2)cc1 (stereo not given),32*,13,-19,-15,27,15
COc1ccccc1-c1sc2ccccc2c1-c1ccc(OCCN2CCCCC2)cc1,-1,1,-2,0,8,-4
C=CCC1(CC=C)CCCN1C(=O)c1cc(COc2ccc(C)nc2)on1,3,20,-10,-15,21,51*
O=c1c2cccnc2n(-c2ccccc2)n1Cc1c(Cl)cccc1Cl,-2,-3,7,-3,1,12
O=C(C[n+]1cc(-c2ccccc2)n2c1CCC2)c1cccs1,-9,2,-5,8,0,8
FC(F)(F)c1cc(Cl)c2nc(-c3ccccc3)c(Cc3ccccc3)n2c1,0,-7,-4,-1,0,2
O=C(NCC1CCCN1S(=O)(=O)c1cccs1)C(=O)Nc1ccc(F)cc1 (stereo not given),1,-8,-7,-4,3,-1
CCOc1ccc(/C=C/C(=O)Nc2ccccc2C(F)(F)F)cc1,-6,-9,16,3,2,-14
CC(C)(C)C(=O)N1CCN(C(c2ccccc2)c2ccccc2)CC1,-11,10,-7,-3,-2,7
Nc1c(C(=O)NCc2ccc3c(c2)OCO3)c2nc3ccccc3nc2n1CCCN1CCOCC1,0,4,-1,-2,9,13
COc1ccc(C(=O)C2CCCN(C(=O)Cn3nc(C)cc3C)C2)cc1F (stereo not given),2,29*,12,-4,2,5
Cc1cccnc1NC(=O)c1ccc(COc2ccccc2)o1,-3,-2,-4,1,1,-1
CS(=O)CSc1nc2c(cc1C#N)CCCC2 (stereo not given),-4,58*,-16,-24,1,22
CC1CCCCN1C(=O)CSc1nc(-c2ccccc2)cc(=O)[nH]1 (stereo not given),1,-3,9,20*,2,-9
CCNC(=O)C1(C)CCN(C(=O)c2c(F)cccc2F)C1 (stereo not given),1,0,-2,4,0,-2
CN(C(=O)COC(=O)C1c2ccccc2Oc2ccccc21)C1CCS(=O)(=O)C1 (stereo not given),-13,95*,-15,2,1,-5
COc1ccccc1NC(=O)N(C)C[C@@H]1OCc2cnnn2CCCC(=O)N([C@@H](C)CO)C[C@H]1C,0,-19,1,1,0,-3
CCc1ccc2c(c1)C(=O)C[C@]1(CCC[C@H](C)C1)O2,3,-6,4,9,0,5
COc1ccccc1CCN1CCCC(CN(C)CC(C)(C)CO)C1 (stereo not given),-16,30*,-16,-1,1,11
COc1nc(NCCO)nc(Nc2ccc([N+](=O)[O-])cc2)n1,1,-2,25*,0,2,9
CN1C(=O)c2ccc(N3CCCC3)cc2C1=O,5,-4,-9,-6,8,4
CN(CCc1ccccn1)C(=O)CCNC(=O)Cn1cnc2ccccc2c1=O,2,-13,19*,1,2,6
COc1ccc(CCN2C(=O)CSC2=Nc2ccc(C(C)C)cc2)cc1OC,-6,37*,-12,-34,11,35*
O=C(Nc1cc(S(=O)(=O)N2CCOCC2)ccc1O)c1ccc(NS(=O)(=O)c2ccc(Cl)s2)cc1,1,5,-5,4,-1,-3
CCOC(=O)Nc1nc2ccccc2s1,2,-1,-4,-5,1,3

# Bioassay records: PubChem BioAssay, The Scripps Research Institute Molecular Screening Center
